Results reported in ChEMBL document CHEMBL1833815, “Novel inhibitors of NRH:quinone oxidoreductase 2 (NQO2): crystal structures, biochemical activity, and intracellular effects of imidazoacridin-6-ones” (J Med Chem, 2011).
Calls of active or inactive are those of the source. No cut-off for these calls is given here.

How the values were obtained:
[1] = Drug uptake in nucleus of human MDA468 cells assessed as subcellular localization at 25 uM after 3 hrs by phalloidin-based fluorescent imaging; assay type: ADME, cell-based; conditions: mda-mb-468, 3 h
Procedure, shortened: (§1)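 MDA-MB-468 cells on coverslips at about 70% confluence treated 3 h. Fixed in 3.6% formaldehyde plus 0.2% glutaraldehyde, permeabilized with 0.1% Triton X-100, blocked in 10% BSA. Counterstained with Alexa Fluor 568 phalloidin (1:1000) to show actin architecture. Compound fluorescence imaged at excitation 340 nm, emission 520 nm; phalloidin visualized at 568 nm.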

[2] = system: HCT-116; assay: Cytotoxicity against human HCT116 cells after 96 hrs by MTT assay; assay type: cell-based; conditions: HCT-116, 96 h
Procedure, shortened: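 HCT116 cells in RPMI-1640 with 10% FCS and 2 mM glutamine, seeded at 2.5 × 10³ per well, left overnight, then exposed continuously for 96 h in full medium. Viability by MTT (1.5 mM final, 4 h, DMSO solubilization, A540). IC50 = concentration reducing OD by 50% relative to vehicle controls; repeated on at least three occasions.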

[3] = molecular target: T1, Ribosyldihydronicotinamide dehydrogenase [quinone] (Homo sapiens, UniProt P16083); assay: Inhibition of human recombinant NQO2 assessed as reduction of DCPIP by spectrophotometry in the presence of 2 uM BSA
T1 sequence (P16083 whole entry): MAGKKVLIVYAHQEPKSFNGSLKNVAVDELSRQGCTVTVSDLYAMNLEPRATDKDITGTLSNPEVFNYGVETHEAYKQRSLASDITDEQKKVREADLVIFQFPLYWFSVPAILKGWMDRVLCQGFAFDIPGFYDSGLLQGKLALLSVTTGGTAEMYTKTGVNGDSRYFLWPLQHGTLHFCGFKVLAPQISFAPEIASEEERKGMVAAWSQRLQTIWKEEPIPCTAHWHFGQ
Procedure, shortened: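 Recombinant human NQO2 (His-tag/size-exclusion purified, expressed in BL21 codon+ cells) in 50 mM phosphate pH 7.4 with 40 μM DCPIP and 200 μM NRH, 2 μM BSA present, inhibitor in DMSO (1.0% v/v final), 37 °C. DCPIP reduction followed at 600 nm; IC50 = 50% drop in initial rate by nonlinear fit; triplicates, three experiments.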

[4] = molecular target: T1, Ribosyldihydronicotinamide dehydrogenase [quinone]; assay: Inhibition of human recombinant NQO2 assessed as reduction of DCPIP by spectrophotometry
Procedure, shortened: (§2)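 Recombinant human NQO2 (His-tag/size-exclusion purified from E. coli BL21) diluted to give about 0.1 A/min. Assay in 50 mM phosphate pH 7.4 with 40 μM DCPIP, 200 μM NRH, and inhibitor in DMSO (1.0% v/v final), with or without 2 μM BSA, at 37 °C. DCPIP reduction followed at 600 nm. IC50 = 50% reduction of initial rate by nonlinear fit; triplicates, three experiments.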

[5] = molecular target: T2, Ribosyldihydronicotinamide dehydrogenase [quinone] (Homo sapiens) (UniProt P16083); assay: Inhibition of NQO2-mediated activation of CB1954 in human MDA468 cells at 100 uM after 3 hrs in the presence of 100 uM […]; assay type: cell-based; conditions: MDA-MB-468
T2 sequence (whole entry): T1 sequence (P16083 whole entry)
Procedure, shortened: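 MDA468 cells exposed 3 h to inhibitor together with CB1954 (10 μM in figure; varying concentrations per methods) plus 100 μM NRH cofactor. Cells then washed with PBS, refed with fresh medium, and incubated to 96 h total. Viability measured by MTT assay; protection from CB1954 toxicity serves as a readout of cellular NQO2 inhibition.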

[6] = system: HCT-116; assay: Cytotoxicity against human HCT116 cells after 24 hrs by MTT assay; assay type: cell-based; conditions: HCT-116, 24 h
Procedure, shortened: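 HCT116 cells in RPMI-1640 with 10% FCS and 2 mM glutamine, seeded at 2.5 × 10³ per well and attached overnight. Exposed to compound for 24 h, then drug replaced with fresh medium, growth to 96 h total. MTT 1.5 mM final for 4 h, formazan in DMSO, A540. IC50 = concentration giving 50% OD reduction versus vehicle; ≥3 separate experiments.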

[7] = molecular target: T2, Ribosyldihydronicotinamide dehydrogenase [quinone] (Homo sapiens); assay: Ratio of IC50 for human recombinant NQO2 in the presence of BSA to IC50 for human recombinant NQO2 in the absence of BSA; procedure, shortened: as §2
[8] = Drug uptake in cytoplasm of human MDA468 cells at 25 uM after 3 hrs by phalloidin-based fluorescence imaging; assay type: ADME, cell-based; conditions: mda-mb-468, 3 h; procedure, shortened: as §1
[9] = system: Nucleic Acid; assay: Binding affinity to calf thymus DNA assessed as increase in melting temperature at 10 uM; assay type: nucleic-acid assay; conditions: Bos taurus
Procedure, shortened: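 Calf thymus DNA (20 μg/mL) with 10 μM compound in low-salt phosphate buffer (7.5 mM NaH₂PO₄, 1 mM EDTA, pH 7.0). Cuvettes heated from 37 to 98 °C with A260 read at every degree. Tm taken from at least three independent determinations; 10 μM adriamycin served as positive control.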

[10] = Drug uptake in nucleus of human MDA468 cells assessed as subcellular localization at 5 uM after 3 hrs by phalloidin-based fluorescent imaging; assay type: ADME, cell-based; conditions: mda-mb-468, 3 h
Procedure, shortened: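 MDA-MB-468 cells grown on coverslips to about 70% confluency, exposed 3 h, fixed in 3.6% formaldehyde plus 0.2% glutaraldehyde, permeabilised with 0.1% Triton X-100, blocked in 10% BSA, stained with Alexa Fluor 568 phalloidin (1:1000) for actin. Imaged by fluorescence microscopy; compound excited at 340 nm, emission 520 nm; phalloidin read at 568 nm.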

SMILES | Drug uptake [1] | IC50 [2] [nM] | IC50 [3] [nM] | IC50 [4] [nM] | inhibition [5] | IC50 [6] [µM] | Ratio IC50 [7] | Drug uptake [8] | Tm [9] [°C] | Drug uptake [10]
COc1ccc2c(c1)c(=O)c1c(NCC[N+](C)(C)[O-])ccc3ncn2c31 | Not Active | 12800 | 98 | 14 | Active | 40.3 | 7 | Active | 85 | 
C[N+](C)([O-])CCNc1ccc2ncn3c4ccc(O)cc4c(=O)c1c23 |  | 19700 |  | 42 |  | 38.7 |  |  |  | 
CN(C)CCNc1ccc2ncn3c4ccc(O)cc4c(=O)c1c23 |  | 370 |  | 83 |  | 1.61 |  |  |  | 
Cc1nc2ccc(NCCN(C)C)c3c(=O)c4cc(O)ccc4n1c23 |  | 950 |  | 90 |  | 3.01 |  |  |  | 
COc1ccc2c(c1)c(=O)c1c(NCC[N+](C)(C)[O-])ccc3nc(C)n2c31 |  | 11400 |  | 73 |  | 58.2 |  |  |  | 
COc1cccc2c1C(=O)c1c(O)c3c(c(O)c1C2=O)C[C@@](O)(C(=O)CO)C[C@@H]3O[C@H]1C[C@H](N)[C@H](O)[C@H](C)O1 |  |  |  |  |  |  |  |  | 90.8 | 
COc1ccc2c(c1)c(=O)c1c(NCCN(C)C)ccc3ncn2c31 |  | 510 | 3200 | 59 |  | 2.1 | 54 |  | 88.6 | Active
CCN(CC)CCNc1ccc2nc(C)n3c4ccc(O)cc4c(=O)c1c23 |  | 930 |  | 54 |  | 5.46 |  |  |  | 
Cc1nc2ccc(NCCN(C)C)c3c(=O)c4ccccc4n1c23 |  | 500 |  | 90 |  | 1.94 |  |  |  | 
CN(C)CCNc1ccc2ncn3c4ccccc4c(=O)c1c23 |  | 600 |  | 115 |  | 2.53 | 38 |  |  | 
CCN(CC)CCNc1ccc2ncn3c4ccc(O)cc4c(=O)c1c23 [C-1311] |  | 1140 |  | 126 |  | 4.16 |  |  |  | 
COc1ccc2c(c1)c(=O)c1c(NCCN(C)C)ccc3nc(C)n2c31 |  | 460 |  | 46 |  | 1.86 |  |  |  | 
Cc1nc2ccc(NCC[N+](C)(C)[O-])c3c(=O)c4ccccc4n1c23 |  | 16100 |  | 56 |  | 34.9 |  |  |  | 
C[N+](C)([O-])CCNc1ccc2ncn3c4ccc(F)cc4c(=O)c1c23 |  | 17300 |  | 205 |  | 40.3 |  |  |  | 
Cc1nc2ccc(NCCN(C)C)c3c(=O)c4cc(Br)ccc4n1c23 |  | 440 |  | 74 |  | 1.91 |  |  |  | 
Cc1nc2ccc(NCC[N+](C)(C)[O-])c3c(=O)c4cc(F)ccc4n1c23 |  | 9200 |  | 97 |  | 31 |  |  |  | 
CN(C)CCNc1ccc2ncn3c4ccc(F)cc4c(=O)c1c23 |  | 660 |  | 97 |  | 2.9 |  |  |  | 
Cc1nc2ccc(NCC[N+](C)(C)[O-])c3c(=O)c4cc(Br)ccc4n1c23 |  | 10600 |  | 47 |  | 49 |  |  |  | 
C[N+](C)([O-])CCNc1ccc2ncn3c4ccccc4c(=O)c1c23 |  | 12100 |  | 96 |  | 41 | 6.5 |  |  | 
Cc1nc2ccc(NCCN(C)C)c3c(=O)c4cc(F)ccc4n1c23 |  | 510 |  | 83 |  | 2.11 |  |  |  | 
